Reference: ChEMBL document CHEMBL3525985, “Regiospecificity and stereospecificity of human UDP-glucuronosyltransferases in the glucuronidation of estriol, 16-epiestriol, 17-epiestriol, and 13-epiestradiol” (Drug Metab Dispos, 2013)

Legend:
Format in all cases: ADME
Details in all cases: recombinant enzyme
[1] = molecular target: T1, UDP-glucuronosyltransferase 2B4 (Homo sapiens, UniProt P06133); assay: Drug metabolism assessed as recombinant human C-terminal His-tagged UGT2B4-mediated 13-epiestradiol-17-glucuronide formation at 200 uM after 15 to 60 mins by HPLC analysis in presence of UDPGA
T1 sequence (P06133 whole entry): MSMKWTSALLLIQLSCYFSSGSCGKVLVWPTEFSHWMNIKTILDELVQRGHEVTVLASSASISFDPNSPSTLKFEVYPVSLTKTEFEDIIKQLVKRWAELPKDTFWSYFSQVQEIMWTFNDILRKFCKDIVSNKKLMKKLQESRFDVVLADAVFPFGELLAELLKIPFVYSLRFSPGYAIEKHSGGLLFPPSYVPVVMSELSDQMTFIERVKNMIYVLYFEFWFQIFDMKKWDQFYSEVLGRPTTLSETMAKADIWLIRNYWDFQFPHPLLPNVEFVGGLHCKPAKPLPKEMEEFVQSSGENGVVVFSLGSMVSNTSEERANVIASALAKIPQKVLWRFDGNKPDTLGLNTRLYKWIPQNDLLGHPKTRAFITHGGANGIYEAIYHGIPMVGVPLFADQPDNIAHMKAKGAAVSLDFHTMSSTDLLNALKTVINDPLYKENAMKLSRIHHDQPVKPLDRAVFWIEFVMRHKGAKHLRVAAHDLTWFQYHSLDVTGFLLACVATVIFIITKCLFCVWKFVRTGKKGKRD
In short: (§1)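 Screening at a single substrate concentration of 200 μM, in triplicate. The reaction used 5 or 50 µg of UGT-enriched insect cell membranes in 50 mM phosphate pH 7.4 with 10 mM MgCl₂ and 5 mM UDPGA, 10% final DMSO. Incubation was 15–60 min at 37°C. Perchloric acid stopped the reaction and supernatants were analysed by HPLC. Controls lacked UDPGA. Rates were normalized to relative UGT expression level.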

[2] = molecular target: T2, UDP-glucuronosyltransferase 2B7 (Homo sapiens, UniProt P16662); assay: Drug metabolism assessed as recombinant human C-terminal His-tagged UGT2B7-mediated estradiol-17-glucuronide formation at 200 uM after 15 to 60 mins by HPLC analysis in presence of UDPGA
T2 sequence (P16662 whole entry): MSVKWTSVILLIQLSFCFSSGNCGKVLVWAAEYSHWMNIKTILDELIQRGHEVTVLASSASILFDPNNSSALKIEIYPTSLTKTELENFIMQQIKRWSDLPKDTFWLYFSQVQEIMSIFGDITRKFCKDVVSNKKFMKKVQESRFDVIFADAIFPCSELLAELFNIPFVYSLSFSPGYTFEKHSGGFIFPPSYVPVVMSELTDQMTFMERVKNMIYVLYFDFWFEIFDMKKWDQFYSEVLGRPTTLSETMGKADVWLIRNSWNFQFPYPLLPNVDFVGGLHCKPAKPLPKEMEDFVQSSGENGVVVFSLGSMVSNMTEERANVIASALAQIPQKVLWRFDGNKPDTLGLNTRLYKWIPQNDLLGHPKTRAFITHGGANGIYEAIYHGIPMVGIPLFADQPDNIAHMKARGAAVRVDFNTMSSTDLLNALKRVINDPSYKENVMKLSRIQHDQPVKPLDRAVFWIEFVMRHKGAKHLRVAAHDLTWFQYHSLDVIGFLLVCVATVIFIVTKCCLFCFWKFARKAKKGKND
In short: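 Membranes (5 or 50 µg) from insect cells expressing His-tagged UGT2B7, with 200 µM aglycone in 50 mM phosphate pH 7.4, 10 mM MgCl₂, 5 mM UDPGA and 10% DMSO (final), 15–60 min at 37°C. Stopped with perchloric acid on ice, supernatant run on HPLC. Done in triplicate with no-UDPGA controls; rates normalized to relative UGT expression.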

[3] = molecular target: T3, UDP-glucuronosyltransferase 1A8 (Homo sapiens, UniProt Q9HAW9); assay: Drug metabolism assessed as recombinant human C-terminal His-tagged UGT1A8-mediated estriol-3-glucuronide formation at 200 uM after 15 to 60 mins by HPLC analysis in presence of UDPGA
T3 sequence (Q9HAW9 whole entry): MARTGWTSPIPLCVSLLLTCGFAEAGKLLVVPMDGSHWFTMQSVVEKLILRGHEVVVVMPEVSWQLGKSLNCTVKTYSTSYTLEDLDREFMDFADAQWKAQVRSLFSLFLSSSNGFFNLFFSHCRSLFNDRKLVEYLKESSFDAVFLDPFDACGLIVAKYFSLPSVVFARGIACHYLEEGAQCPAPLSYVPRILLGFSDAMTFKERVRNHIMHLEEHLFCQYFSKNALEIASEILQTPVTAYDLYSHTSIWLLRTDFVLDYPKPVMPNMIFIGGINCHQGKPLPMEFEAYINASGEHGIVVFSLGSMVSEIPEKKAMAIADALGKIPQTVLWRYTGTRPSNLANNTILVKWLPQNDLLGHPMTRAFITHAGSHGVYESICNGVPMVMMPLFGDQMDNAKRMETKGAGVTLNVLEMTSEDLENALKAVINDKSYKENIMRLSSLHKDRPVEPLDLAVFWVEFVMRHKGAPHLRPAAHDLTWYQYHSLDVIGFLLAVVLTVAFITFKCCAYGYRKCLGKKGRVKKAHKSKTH
In short: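 Screen at 200 µM substrate (DMSO, 10% final) with 5 or 50 µg UGT-enriched insect-cell membranes in 50 mM phosphate pH 7.4, 10 mM MgCl2, 5 mM UDPGA; 37°C, 15–60 min. Stopped with perchloric acid, then iced and centrifuged; glucuronides resolved by HPLC. Triplicates with no-UDPGA controls; ≤10% substrate consumed; rates normalized to relative UGT expression (UGT1A7 15.5, UGT1A8 1.4; UGT1A3 = 1.0).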

[4] = molecular target: T4, UDP-glucuronosyltransferase 2A1 (Homo sapiens, UniProt P0DTE4); assay: Drug metabolism assessed as recombinant human C-terminal His-tagged UGT2A1-mediated 17-epiestriol-16-glucuronide formation at 200 uM after 15 to 60 mins by HPLC analysis in presence of UDPGA; in short: as §1
T4 sequence (P0DTE4 whole entry): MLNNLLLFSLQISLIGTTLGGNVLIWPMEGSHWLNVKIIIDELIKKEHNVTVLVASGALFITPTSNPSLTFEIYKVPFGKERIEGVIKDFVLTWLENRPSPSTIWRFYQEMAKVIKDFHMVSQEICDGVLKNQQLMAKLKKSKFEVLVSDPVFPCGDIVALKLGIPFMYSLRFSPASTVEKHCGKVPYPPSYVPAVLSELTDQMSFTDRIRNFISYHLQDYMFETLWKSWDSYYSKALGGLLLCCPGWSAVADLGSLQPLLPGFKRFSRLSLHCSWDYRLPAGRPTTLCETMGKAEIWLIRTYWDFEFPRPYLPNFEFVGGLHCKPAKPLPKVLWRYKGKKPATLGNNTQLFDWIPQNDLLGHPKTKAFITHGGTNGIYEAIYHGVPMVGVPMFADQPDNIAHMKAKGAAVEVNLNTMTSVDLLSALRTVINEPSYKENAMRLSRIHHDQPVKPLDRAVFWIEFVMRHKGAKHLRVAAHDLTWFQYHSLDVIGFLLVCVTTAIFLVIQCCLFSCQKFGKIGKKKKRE

For C[C@@]12CC[C@@H]3c4ccc(O)cc4CC[C@H]3[C@@H]1CC[C@@H]2O, the Drug metabolism [1] was “metabolite_detected”.

In the case of C[C@]12CC[C@@H]3c4ccc(O)cc4CC[C@H]3[C@@H]1CC[C@@H]2O [ESTRADIOL], the Drug metabolism [2] is reported as “metabolite_detected”.

With C[C@]12CC[C@@H]3c4ccc(O)cc4CC[C@H]3[C@@H]1C[C@@H](O)[C@@H]2O [ESTRIOL] the Drug metabolism [3] was “metabolite_detected”.

For C[C@]12CC[C@@H]3c4ccc(O)cc4CC[C@H]3[C@@H]1C[C@@H](O)[C@H]2O, the Drug metabolism [4] was “metabolite_detected”.
